# Source: PubChem BioAssay (The Scripps Research Institute Molecular Screening Center)
# Rows were chosen to be rich in hits. Some 2.8% of all compounds tested hit in one or more screens of this group.
# PAFAH1B3 inh – inhibitors of human PAFAH1B3 | Q15102 | recombinant PAFAH1B3, FP-rhodamine probe, fluorescence polarization | inhibition, % at 3.39 µM | actives 0.28% (n = 340,000) | AID 492972;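 active means inhibition above the screen-wide average of all tested compounds plus 3 SD, cut at about 25% in these data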;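 further: 0% = enzyme with DMSO only and 100% = wells lacking PAFAH1B3 protein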
# PAFAH1B2 inh – inhibitors of human PAFAH1B2 | recombinant PAFAH1B2, FP-rhodamine activity probe, fluorescence polarization | inhibition, % at 3.39 µM | actives 1.2% (n = 340,000);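 active means inhibition above the mean of all tested compounds plus 3 SD, cut at about 24% in these data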;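 further: 0% = enzyme with DMSO and 100% = wells lacking PAFAH1B2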
# HTRA1 inh – HTRA1 (human) protease inhibition; Q92743; inhibition, % at 5.96 µM; recombinant HTRA1, FP-rhodamine activity-based probe, fluorescence polarization; actives 0.5% (n = 340,000); in the data active means inhibition above about 36%;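 further: 0% = enzyme with DMSO and 100% = wells lacking enzyme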
# Target sequence (Q92743 whole entry, looked up): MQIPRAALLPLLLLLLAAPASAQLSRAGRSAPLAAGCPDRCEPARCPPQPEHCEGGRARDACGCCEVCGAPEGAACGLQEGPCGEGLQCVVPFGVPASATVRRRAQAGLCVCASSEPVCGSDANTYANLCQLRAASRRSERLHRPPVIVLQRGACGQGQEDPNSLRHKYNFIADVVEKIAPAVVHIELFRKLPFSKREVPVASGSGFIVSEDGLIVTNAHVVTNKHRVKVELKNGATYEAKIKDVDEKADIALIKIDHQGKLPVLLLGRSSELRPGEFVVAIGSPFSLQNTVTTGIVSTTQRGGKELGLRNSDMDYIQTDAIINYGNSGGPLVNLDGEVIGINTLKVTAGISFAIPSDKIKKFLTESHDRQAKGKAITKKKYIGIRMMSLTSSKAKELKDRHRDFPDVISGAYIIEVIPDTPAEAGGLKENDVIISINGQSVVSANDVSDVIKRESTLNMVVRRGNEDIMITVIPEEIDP
# ABHD4 inh – inhibitors of mouse ABHD4; Q8VD66; purified mABHD4, FP-Rh probe fluorescence polarization; inhibition, % at 8.92 µM; actives 0.54% (n = 370,000); AID 720543;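 active means inhibition exceeding the mean over every tested compound plus 3 SD, cut at about 30% in these data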;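 further: 0% = plate median of compound wells and 100% = S159A mutant with DMSO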
#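 Material: mouse ABHD4 enzyme, wild type; Benchmarks: S159A mutant high control, sample median low control; Buffer or medium: HEPES pH 7.0, NaCl, Pluronic buffer; Signal: fluorescence polarization; Read-out: percent inhibition of probe binding, normalized to plate controls; Timing: pre-incubation 45 min, probe exposure 60 min, at 25 °C; Dosing: 8.92 µM, single dose.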
# pPAFAH FP inh – inhibitors of human plasma PAF acetylhydrolase (pPAFAH); recombinant pPAFAH, FP-rhodamine probe fluorescence polarization; inhibition, % at 3.39 µM; AID 463082; actives 1.5% (n = 330,000);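 active means inhibition above the mean inhibition across the screen plus 3 SD, cut at about 25% in these data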;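 further: inhibitors block binding of the rhodamine activity-based probe so polarization drops; 0% = enzyme with DMSO and 100% = wells lacking pPAFAH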
# PAFAH2 inh – inhibitors of human PAFAH2; recombinant PAFAH2, FP-rhodamine activity probe, fluorescence polarization; actives 0.99% (n = 340,000); AID 492956; inhibition, % at 3.39 µM;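 active means inhibition above the mean over all tested compounds plus 3 SD, cut at about 30% in these data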;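 further: inhibitors block probe labeling of enzyme so polarization drops; 0% = enzyme with DMSO and 100% = wells lacking PAFAH2 protein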
# mABHD4 conf – ABHD4 (mouse) inhibition, FP confirmation. shares compounds with ABHD4 inh. purified mABHD4, FP-Rh probe fluorescence polarization. inhibition, % at 8.92 µM. actives 55% (n = 1,800);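 active means mean inhibition across replicates above the hit cutoff set in the primary screen, cut at about 30% in these data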;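 further: 0% = wild-type ABHD4 with DMSO and 100% = catalytically dead S159A mutant with DMSO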
# Numbers without * were called inactive; / = not tested or not shown; ! = a repeat was not active.
SMILES,PAFAH1B3 inh,PAFAH1B2 inh,HTRA1 inh,ABHD4 inh,pPAFAH FP inh,PAFAH2 inh,mABHD4 conf
O=C(O)[C@H]1CC=C[C@H]2CCN(Cc3ccc(Cl)c(Cl)c3)C(=O)[C@@H]12,14,4,26,30*,11,3,21
O=C(/C=C/c1ccc([N+](=O)[O-])cc1)/C=C/c1ccco1,9,-3,33,39*,62*,15,33*
CC(C)[C@H](NC(=O)[C@H](Cc1ccccc1)NC(=O)OC(C)(C)C)C(=O)N1CCC2CCN(S(=O)(=O)c3ccccc3)CC21 (stereo partly specified),/,/,/,5,/,/,/
CN(C)/C=C/c1oc2ccc(O)cc2c1[N+](=O)[O-],-2,-3,4,32*,18,0,5
COC1=C(OC)C(=O)C(Sc2ccc3ccccc3c2)=CC1=O,19,6,6,57*,/,6,102*
Nc1ccc2nc(-c3cccs3)[nH]c2c1,7,5,7,31*,11,5,30*
O=C(NCc1cccc(OC(F)(F)F)c1)c1cccc2c1C(=O)c1ccc(-c3ccc(F)cc3OCc3ccccc3)cc1S2(=O)=O,-8,-9,-19,0,15,-10,/
Cc1ccc(S(=O)(=O)N/N=C/c2ccc(O)c(O)c2)cc1[N+](=O)[O-],8,4,21,40*,4,13,14
Nc1[nH]c(C(=O)c2ccccc2)c(-c2cccc(C(F)(F)F)c2)c1C(=O)NCCc1c[nH]c2ccccc12,/,/,/,31*,/,/,3
O=c1c(OC2OC(CO)C(O)C(O)C2OC2OC(CO)C(O)C(O)C2O)c(-c2ccc(O)cc2)oc2cc(O)cc(O)c12 (stereo unspecified),3,5,1,1,11,1,/
Nc1ccc2c(O)cc(S(=O)(=O)O)cc2c1,60*,37*,25,39*,/,54*,26
CC/C(=C\C(=O)c1ccncc1)Nc1ccc(O)cc1,2,2,22,75*,23,-2,38*
CCOC(=O)C(=C1Nc2ccccc2N1)n1c(-c2ccco2)nc2ccccc21,/,/,/,32*,/,/,13
COc1ccc(S(=O)(=O)NNC(=O)C(=O)NNc2ccccn2)cc1,7,4,2,31*,4,1,26
COC(=O)[C@]12C[C@H](CC(=O)NCC3CCCCC3)C(=O)N(CCC3=CCCCC3)C1=C[C@H](C(C)C)O[C@@H]2C1CC1,/,/,/,3,/,/,/
Fc1ccccc1-c1ccc(/C=N/Nc2nc3ccccc3[nH]2)o1,16,6,18,40*,4,3,46*
C[C@@H]1OCN(C)[C@H]2C[C@H]3c4[nH]c5cccc(-c6ccc7c(c6)OCO7)c5c4CCN3C[C@@H]12,/,/,/,14,/,/,/
O=C(OCCN1CCN(C2CN(Cc3cn(Cc4cccc(F)c4)nn3)S(=O)(=O)C2)CC1)c1cc2ccccc2o1 (stereo unspecified),/,/,/,4,/,/,/
O=C(COc1ccc(-c2ccccc2)cc1)NNC(=O)Nc1ccccc1,-4,1,-14,-29,0,-7,/
O=Nc1ccc(O)c2ncccc12,8,10,9,0,6,10,/
O=C(c1ncn(Cc2ccccc2)c1C(=O)N1CCN(c2ccccc2)CC1)N1CCN(c2ccccc2)CC1,4,5,-9,7,-6,6,/
O=c1[nH]c(S)c(/C=C2\C=Nc3ccccc32)s1,/,/,/,30*,25*,/,35*
CCCCCCSc1cc(-c2nc3cc(C)ccn3c2NCCCC)ccc1OC,7,2,-4,37*!,18,1,57*
O=C(NNC(=O)C12CC3CC(CC(O)(C3)C1)C2)c1csc(N2CCOCC2)n1,-1,-5,0,2,6,3,/
CCN(C(=O)COc1cc(=O)n(CC)c2ccccc12)c1cc(Cl)ccc1OC,14,7,-2,1,0,6,/
SMILES,PAFAH1B3 inh,PAFAH1B2 inh,HTRA1 inh,ABHD4 inh,pPAFAH FP inh,PAFAH2 inh,mABHD4 conf
CSc1ccc(C=NNc2ccc(S(=O)(=O)Nc3ccccc3C(=O)O)cc2[N+](=O)[O-])cc1,14,9,16,32*,22,20,78*
O=c1oc2c(-c3ccc([N+](=O)[O-])cc3)cc(O)cc2s1,10,-2,24,61*,22,-9,-22
CCc1ccc(NC2=CC(=O)CC(c3ccco3)C2)cc1 (stereo unspecified),-9,0,1,37*,18,7,12
CCOc1ccc(C(=O)CN2CCN(S(=O)(=O)c3ccc(Cl)cc3)CC2)cc1,6,15,-5,-8,-1,-3,/
O=C(NN=Cc1cccc(O)c1O)c1ccccc1,/,/,/,39*,/,/,7
CCOC(=O)C(CNc1ccc(O)cc1)NC(=O)c1ccccc1 (stereo unspecified),/,/,/,84*,/,/,22
COC(=O)N/N=C/c1ccc(-c2cc(Cl)ccc2Cl)o1,-3,0,-17,-5,5,5,/
CCc1c2c3n4c1CCC[C@@H]4C[C@@H]3O[Si](C(C)C)(C(C)C)OC(C)C2=O (stereo partly specified),/,/,/,8,/,/,/
O=C1C[C@@H](O)[C@H](O)c2cccc(O)c21,/,/,/,35*,/,/,19
Cc1ccc2c(c1)N(CCCC(=O)NCc1ccc(F)cc1)C(=O)CO2,/,/,/,2,/,/,/
COc1ccc(C(=O)CSc2nnc(-c3cccnc3)n2-c2ccccc2)cc1,/,/,/,0,/,/,/
COc1ccc(N2CCN(c3ccc(NC(=O)/C=C\C(=O)O)cc3)CC2)cc1,12,-6,32,36*,25,5,-7
Cc1cc2ccccc2n1CCNC(=O)Cc1cccc2ccccc12,-3,2,36,46*,-1,1,-18
COc1ccccc1-n1c(=O)c2c3c(sc2n2c(=S)[nH]nc12)CCC3,0,3,-3,34*,2,14,29
CCC(C)(C)c1ccc(OCCCC[n+]2ccc(C)cc2)c(C(C)(C)CC)c1,/,/,/,33*,2,/,50*
Cn1c(=N)n(CC(=O)c2ccc(F)cc2)c2ccccc21,12,-3,-4,-4,3,4,/
CCCCNC(=O)C1CCCN1C(=O)Nc1cc(Cl)cc(Cl)c1 (stereo unspecified),/,/,/,-3,/,/,/
O=C(c1ccccc1)C1CCN(c2ncnc3sccc23)CC1,/,/,/,2,/,/,/
Cc1ccc(-c2nnc3n2N=C(c2ccc(-c4ccccc4)cc2)CS3)cc1,/,/,/,0,/,/,/
COc1ccccc1N1C(=N)S/C(=C\c2ccc(-c3ccccc3C(=O)O)o2)C1=O,7,6,-2,12,18,8,/
O=C(O)c1ccc(NS(=O)(=O)c2ccc3c(c2)C(=O)c2ccccc2C3=O)cc1,/,/,/,36*,18,/,58*
Nc1ccc2nc(-c3ccccc3)[nH]c2c1,6,6,2,32*,4,10,6
CCOc1ccc2nc(SCC(=O)NCc3ccco3)sc2c1,-3,0,-10,4,6,-6,/
CC(C)N1Cc2nnn(Cc3ccccc3)c2-c2cc(F)ccc2S1(=O)=O,/,/,/,0,/,/,/
